Test results taken from ChEMBL document CHEMBL1147559, “Synthesis and antitumor evaluation of benzoylphenylurea analogs” (Bioorg Med Chem Lett, 2004).
Values belong to the compound of their own block, whether it stands above or below them.

What was measured:
Assay type in all cases: functional, cell-based
HEp-2 [1] = experiment: Cytotoxicity of compound against growth of human Hep2 cell line
How it was run: (§1)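 MTT dye-conversion assay. Cells kept in monolayer at 37 °C in humidified 5% CO2, trypsinized, seeded at 5 × 10³ cells/well and grown 24 h. Then treated 96 h with exponentially increasing drug concentrations in 10% FBS; compound stocks in DMSO. MTT (5 mg/mL in PBS) added for 3 h at 37 °C. Medium replaced with DMSO and OD read at 570 nm.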

HEp-2 [2] = experiment: Inhibitory concentration of compound against growth of human Hep2 cell line; Resistant; how it was run: as §1
A-431 = experiment: Inhibitory concentration of compound against growth of human A431 cell line; Resistant; how it was run: as §1
BXPC-3 [3] = experiment: Inhibitory concentration of compound against growth of human BxPC3 cell line; Resistant; how it was run: as §1
HuCCT-1 = experiment: Inhibitory concentration of compound against growth of human HuCCT-1 cell line; Resistant; how it was run: as §1
MIA PaCa-2 [4] = experiment: Inhibitory concentration of compound against growth of human MIA PaCa cell line; Resistant; how it was run: as §1
PANC-1 = experiment: Inhibitory concentration of compound against growth of human Panc-1 cell line; Resistant; how it was run: as §1
HN006 cell line = experiment: Inhibitory concentration of compound against growth of human HN006 cell line; Resistant; how it was run: as §1
SNU-308 = experiment: Inhibitory concentration of compound against growth of human SNU-308 cell line; Resistant; how it was run: as §1
MIA PaCa-2 [5] = experiment: Inhibitory concentration of compound against growth of human Mia-Paca cell line; how it was run: as §1
BXPC-3 [6] = experiment: Inhibitory concentration of compound against growth of human BxPC3 cell line; how it was run: as §1
HEp-2 [7] = experiment: Inhibitory concentration of compound against growth of human Hep2 cell line; how it was run: as §1

SMILES: Cc1cc(NC(=O)N(C)C(=O)c2ccccc2N)ccc1Oc1ncc(Br)cn1
- IC50 (HEp-2 [1]): 5 µM

SMILES: CNc1ccccc1C(=O)N(C)C(=O)Nc1ccc(Oc2ncc(Br)cn2)c(C)c1
- Activity (HEp-2 [2]): Resistant
- Activity (A-431): Resistant
- Activity (BXPC-3 [3]): Resistant
- Activity (HuCCT-1): Resistant
- Activity (MIA PaCa-2 [4]): Resistant
- Activity (PANC-1): Resistant
- Activity (HN006 cell line): Resistant
- Activity (SNU-308): Resistant

SMILES: Cc1cc(NC(=O)N(C)C(=O)c2ccccc2NC(=O)N(C)C(=O)c2ccccc2N)ccc1Oc1ncc(Br)cn1
- IC50 (HEp-2 [1]): 5 µM

- IC50 (MIA PaCa-2 [5]): 1 µM
- IC50 (BXPC-3 [6]): 1 µM
SMILES: CNc1ccccc1C(=O)NC(=O)Nc1ccc(Oc2ncc(Br)cn2)c(C)c1
- IC50 (HEp-2 [7]): 1 µM
